Data from PMC10839871 (Heliyon, 2024).
Where two headings read alike, the source gives them in different places.

Assays:
[1] = ref 27 (Djouahri et al., 2015); cited from earlier work
[2] = target: Porcine pancreatic elastase (Sus scrofa, UniProt P00772); assay: Anti-elastase activity; type: biochemical
Summary of the method: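 Porcine pancreatic elastase stock at 3.33 mg/mL in sterile water. Test sample (3–0.046 mg/mL), Tris–HCl buffer (pH 8) and enzyme pre-incubated 15 min. N-succinyl-Ala-Ala-Ala-p-nitroanilide substrate (1.6 mM solution) added, then 20 min at 37 °C. A400 read immediately. Inhibition % from blank-corrected sample versus buffer+enzyme absorbance. EGCG positive control. Run in triplicate, mean ± SD.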

[3] = Ferric reducing antioxidant power
[4] = DPPH free radical scavenging assay
Staphylococcus aureus = assay: MIC / bacterial growth, broth microdilution; type: cell-based; conditions: standard antibiotic
Summary of the method: (§1)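 Ampicillin (10 to 0.078125 mg/mL) as reference in Mueller–Hinton broth microdilution. Wells inoculated with fresh overnight suspension adjusted to OD600 0.6; uninoculated and drug-free growth controls included. Incubated 18 h at 37 °C, aerobic, shaking at 150 rpm. Growth checked visually and spectrophotometrically. MIC taken as lowest concentration preventing visible growth. Triplicate.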

Pseudomonas aeruginosa = assay: MIC / bacterial growth, broth microdilution; type: cell-based; conditions: standard antibiotic
Summary of the method: as §1

Enterococcus faecalis = assay: MIC / bacterial growth, broth microdilution; type: cell-based; conditions: standard antibiotic
Summary of the method: as §1

Chain of Porcine pancreatic elastase (P00772 27-266): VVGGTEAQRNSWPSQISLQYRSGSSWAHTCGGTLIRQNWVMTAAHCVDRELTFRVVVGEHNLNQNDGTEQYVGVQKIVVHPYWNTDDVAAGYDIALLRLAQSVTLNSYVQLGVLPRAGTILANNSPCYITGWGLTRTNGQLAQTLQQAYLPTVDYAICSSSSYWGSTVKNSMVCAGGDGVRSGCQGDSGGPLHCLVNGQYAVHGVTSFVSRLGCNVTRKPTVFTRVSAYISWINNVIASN

## O=C1O[C@H]([C@@H](O)CO)C(O)=C1O [Ascorbic acid]
ABTS assay
  ABTS IC50: 21.7 ± 0.29 µg/mL

## COc1ccc(O)c(C(C)(C)C)c1 [BHA]
[1]
  DPPH IC50: 24.73 ± 0.11 µg/mL

## Cc1cc(C(C)(C)C)c(O)c(C(C)(C)C)c1 [BHT]
[1]
  DPPH IC50: 33.89 ± 0.16 µg/mL

## O=C(O[C@@H]1Cc2c(O)cc(O)cc2O[C@@H]1c1cc(O)c(O)c(O)c1)c1cc(O)c(O)c(O)c1 [EGCG, epigallocatechin gallate]
[2]
  Elastase IC50: 92.00 ± 3.1 µg/mL

## O=c1c(O)c(-c2ccc(O)c(O)c2)oc2cc(O)cc(O)c12 [Quercetin]
[3]
  FRAP: 16.60 ± 0.64 mM of FeSO4/g Extract
[4]
  DPPH IC50: 5.36 ± 0.25 µg/mL

## CC1(C)S[C@@H]2[C@H](NC(=O)[C@H](N)c3ccccc3)C(=O)N2[C@H]1C(=O)O [ampicillin]
Staphylococcus aureus
  Concentration that completely inhibited the bacterial growth: 0.3125 mg/mL
Pseudomonas aeruginosa
  Concentration that completely inhibited the bacterial growth: 0.3125 mg/mL
Enterococcus faecalis
  Concentration that completely inhibited the bacterial growth: 0.3125 mg/mL
